Experimental data: ChEMBL document CHEMBL4038321, “Design, Synthesis, and Pharmacokinetics of a Bone-Targeting Dual-Action Prodrug for the Treatment of Osteoporosis” (J Med Chem, 2017)

What was measured:
[1] = tested on: Spleen; assay: Drug uptake in Sprague-Dawley rat spleen at 1.8 uCi, iv administered as bolus dose after 7 days; assay type: ADME, organism-based; conditions: in vivo, 168 h
Summary of the method: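 Female Sprague Dawley rats, about 13 weeks old on arrival, in five groups of three. Single IV tail-vein bolus of mixed [3H]- and [14C]-labelled conjugate (8.90 and 1.77 µCi/rat), total 5.0 mg/kg. Vehicle was 10% Poloxamer 188 adjusted to pH 8.0 with NaHCO3, then diluted with an equal volume of PBS. Groups killed at 6 h, 1, 7, 14 and 28 days. Spleen radioactivity measured by oxidizer incineration and reported as percent of administered dose, averaged over three rats.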

[2] = tested on: Brain; assay: Drug uptake in Sprague-Dawley rat brain at 1.8 uCi, iv administered as bolus dose after 6 hrs; assay type: ADME, organism-based; conditions: in vivo
Summary of the method: (§1)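 Female Sprague Dawley rats, about 13 weeks old, in five groups of three. Single IV tail-vein bolus of mixed 3H-conjugate (8.90 µCi/rat) and 14C-conjugate (1.77 µCi/rat), total dose 5.0 mg/kg. Vehicle was 10% Poloxamer 188, brought to pH 8.0 with NaHCO3, then diluted with an equal volume of PBS. Groups were killed at 6 h, 1, 7, 14 and 28 days. Tissues and femurs were incinerated in a biological oxidizer. Values are % of administered dose, with skeleton taken as 8% of body weight, averaged over three rats.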

[3] = tested on: Kidney; assay: Drug uptake in Sprague-Dawley rat kidney at 1.8 uCi, iv administered as bolus dose after 28 days; assay type: ADME, organism-based; conditions: in vivo, 672 h; summary of the method: as §1
[4] = tested on: Liver; assay: Drug uptake in Sprague-Dawley rat liver at 1.8 uCi, iv administered as bolus dose after 28 days; assay type: ADME, organism-based; conditions: in vivo, 672 h; summary of the method: as §1
[5] = tested on: Kidney; assay: Drug uptake in Sprague-Dawley rat kidney at 1.8 uCi, iv administered as bolus dose after 14 days; assay type: ADME, organism-based; conditions: in vivo, 336 h; summary of the method: as §1
[6] = tested on: Brain; assay: Drug uptake in Sprague-Dawley rat brain at 1.8 uCi, iv administered as bolus dose after 1 day; assay type: ADME, organism-based; conditions: in vivo, 24 h; summary of the method: as §1
[7] = tested on: Liver; assay: Drug uptake in Sprague-Dawley rat liver at 1.8 uCi, iv administered as bolus dose after 14 days; assay type: ADME, organism-based; conditions: in vivo, 336 h; summary of the method: as §1
[8] = tested on: Heart; assay: Drug uptake in Sprague-Dawley rat heart at 1.8 uCi, iv administered as bolus dose after 1 day; assay type: ADME, organism-based; conditions: in vivo, 24 h; summary of the method: as §1
[9] = tested on: Bone; assay: Drug uptake in Sprague-Dawley rat bone at 1.8 uCi, iv administered as bolus dose after 1 day; assay type: ADME, organism-based, Bone element; conditions: in vivo, 24 h; summary of the method: as §1
[10] = tested on: Rattus norvegicus; assay: Toxicity in Sprague-Dawley rat assessed as unusual reaction at 1.8 uCi, iv administered as bolus dose after 28 dyas; assay type: organism-based; conditions: in vivo
Summary of the method: (§2)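 Same dual-label study: female Sprague Dawley rats got one IV tail-vein bolus of [3H] (8.90 µCi) plus [14C] (1.77 µCi) conjugate, total 5.0 mg/kg, in Poloxamer 188/PBS vehicle at pH 8.0. Groups of three were sacrificed up to 28 days after dosing.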

[11] = tested on: Spleen; assay: Drug uptake in Sprague-Dawley rat spleen at 1.8 uCi, iv administered as bolus dose after 14 days; assay type: ADME, organism-based; conditions: in vivo, 336 h; summary of the method: as §1
[12] = tested on: Kidney; assay: Drug uptake in Sprague-Dawley rat kidney at 1.8 uCi, iv administered as bolus dose after 6 hrs; assay type: ADME, organism-based; conditions: in vivo; summary of the method: as §1
[13] = tested on: Bone; assay: Drug uptake in Sprague-Dawley rat bone at 1.8 uCi, iv administered as bolus dose after 6 hrs; assay type: ADME, organism-based, Bone element; conditions: in vivo; summary of the method: as §1
[14] = tested on: Liver; assay: Drug uptake in Sprague-Dawley rat liver at 1.8 uCi, iv administered as bolus dose after 6 hrs; assay type: ADME, organism-based; conditions: in vivo; summary of the method: as §1
[15] = tested on: Liver; assay: Drug uptake in Sprague-Dawley rat liver at 1.8 uCi, iv administered as bolus dose after 7 days; assay type: ADME, organism-based; conditions: in vivo, 168 h; summary of the method: as §1
[16] = tested on: Liver; assay: Drug uptake in Sprague-Dawley rat liver at 1.8 uCi, iv administered as bolus dose after 1 day; assay type: ADME, organism-based; conditions: in vivo, 24 h; summary of the method: as §1
[17] = tested on: Kidney; assay: Drug uptake in Sprague-Dawley rat kidney at 1.8 uCi, iv administered as bolus dose after 1 day; assay type: ADME, organism-based; conditions: in vivo, 24 h; summary of the method: as §1
[18] = tested on: Bone; assay: Drug uptake in Sprague-Dawley rat bone at 1.8 uCi, iv administered as bolus dose after 14 days; assay type: ADME, organism-based, Bone element; conditions: in vivo, 336 h; summary of the method: as §1
[19] = tested on: Spleen; assay: Drug uptake in Sprague-Dawley rat spleen at 1.8 uCi, iv administered as bolus dose after 1 day; assay type: ADME, organism-based; conditions: in vivo, 24 h; summary of the method: as §1
[20] = tested on: Spleen; assay: Drug uptake in Sprague-Dawley rat spleen at 1.8 uCi, iv administered as bolus dose after 28 days; assay type: ADME, organism-based; conditions: in vivo, 672 h; summary of the method: as §1
[21] = tested on: Kidney; assay: Drug uptake in Sprague-Dawley rat kidney at 1.8 uCi, iv administered as bolus dose after 7 days; assay type: ADME, organism-based; conditions: in vivo, 168 h; summary of the method: as §1
[22] = tested on: Heart; assay: Drug uptake in Sprague-Dawley rat heart at 1.8 uCi, iv administered as bolus dose after 6 hrs; assay type: ADME, organism-based; conditions: in vivo; summary of the method: as §1
[23] = tested on: Bone; assay: Drug uptake in Sprague-Dawley rat bone at 1.8 uCi, iv administered as bolus dose after 7 days; assay type: ADME, organism-based, Bone element; conditions: in vivo, 168 h; summary of the method: as §1
[24] = tested on: Rattus norvegicus; assay: Toxicity in Sprague-Dawley rat assessed as behavioral change at 1.8 uCi, iv administered as bolus dose after 28 dyas; assay type: organism-based; conditions: in vivo; summary of the method: as §2
[25] = tested on: Bone; assay: Drug uptake in Sprague-Dawley rat bone at 1.8 uCi, iv administered as bolus dose after 28 days; assay type: ADME, organism-based, Bone element; conditions: in vivo, 672 h; summary of the method: as §1
[26] = tested on: Spleen; assay: Drug uptake in Sprague-Dawley rat spleen at 1.8 uCi, iv administered as bolus dose after 6 hrs; assay type: ADME, organism-based; conditions: in vivo; summary of the method: as §1

CCOC(=O)CCCCCCN1C(=O)CC[C@@H]1/C=C/[C@@H](OC(=O)Cc1ccc(COC(=O)N[C@@H](CC(C)C)C(=O)N[C@@H](CCCNC(=N)N)C(=O)Nc2ccc(CO[14C](=O)NCCCC(O)(P(=O)(O)O)P(=O)(O)O)cc2)cc1)C(F)(F)c1ccccc1
Drug uptake [1]: 0.086 %ID | Drug uptake [2]: 0.014 %ID | Drug uptake [3]: 0.0092 %ID | Drug uptake [4]: 0.1 %ID | Drug uptake [5]: 0.013 %ID | Drug uptake [6]: 0.012 %ID | Drug uptake [7]: 0.27 %ID | Drug uptake [8]: 0.009 %ID | Drug uptake [9]: 4.63 %ID | Activity [10]: Non-Toxic | Drug uptake [11]: 0.05 %ID | Drug uptake [12]: 0.11 %ID | Drug uptake [13]: 5.52 %ID | Drug uptake [14]: 7.03 %ID | Drug uptake [15]: 0.61 %ID | Drug uptake [16]: 2.5 %ID | Drug uptake [17]: 0.047 %ID | Drug uptake [18]: 2.52 %ID | Drug uptake [19]: 0.23 %ID | Drug uptake [20]: 0.039 %ID | Drug uptake [21]: 0.02 %ID | Drug uptake [22]: 0.017 %ID | Drug uptake [23]: 3.51 %ID | Activity [24]: Non-Toxic | Drug uptake [25]: 2.44 %ID | Drug uptake [26]: 0.34 %ID
